PMC4410366 (Biochemistry, 2015)
Entries after “also recorded” stand apart in the source; their conditions may differ. Like-named read-outs stand apart in the source and are kept apart here. One block for each compound: values may come before it.

Tests used:
iNOS heme cofactor [1] = biological target: T1, iNOS heme cofactor (Mus musculus, UniProt P29477); conditions: LC-electrospray MS and HPLC; cited from earlier work
recombinant murine iNOS [2] = biological target: T2, recombinant murine iNOS (Mus musculus, UniProt P29477); test: Irreversible inhibition kinetics; assay type: biochemical; conditions: for Inactivation (irreversible inhibition) of iNOS: qualitative; for Ki: Kitz and Wilson
T2 sequence (P29477 whole entry): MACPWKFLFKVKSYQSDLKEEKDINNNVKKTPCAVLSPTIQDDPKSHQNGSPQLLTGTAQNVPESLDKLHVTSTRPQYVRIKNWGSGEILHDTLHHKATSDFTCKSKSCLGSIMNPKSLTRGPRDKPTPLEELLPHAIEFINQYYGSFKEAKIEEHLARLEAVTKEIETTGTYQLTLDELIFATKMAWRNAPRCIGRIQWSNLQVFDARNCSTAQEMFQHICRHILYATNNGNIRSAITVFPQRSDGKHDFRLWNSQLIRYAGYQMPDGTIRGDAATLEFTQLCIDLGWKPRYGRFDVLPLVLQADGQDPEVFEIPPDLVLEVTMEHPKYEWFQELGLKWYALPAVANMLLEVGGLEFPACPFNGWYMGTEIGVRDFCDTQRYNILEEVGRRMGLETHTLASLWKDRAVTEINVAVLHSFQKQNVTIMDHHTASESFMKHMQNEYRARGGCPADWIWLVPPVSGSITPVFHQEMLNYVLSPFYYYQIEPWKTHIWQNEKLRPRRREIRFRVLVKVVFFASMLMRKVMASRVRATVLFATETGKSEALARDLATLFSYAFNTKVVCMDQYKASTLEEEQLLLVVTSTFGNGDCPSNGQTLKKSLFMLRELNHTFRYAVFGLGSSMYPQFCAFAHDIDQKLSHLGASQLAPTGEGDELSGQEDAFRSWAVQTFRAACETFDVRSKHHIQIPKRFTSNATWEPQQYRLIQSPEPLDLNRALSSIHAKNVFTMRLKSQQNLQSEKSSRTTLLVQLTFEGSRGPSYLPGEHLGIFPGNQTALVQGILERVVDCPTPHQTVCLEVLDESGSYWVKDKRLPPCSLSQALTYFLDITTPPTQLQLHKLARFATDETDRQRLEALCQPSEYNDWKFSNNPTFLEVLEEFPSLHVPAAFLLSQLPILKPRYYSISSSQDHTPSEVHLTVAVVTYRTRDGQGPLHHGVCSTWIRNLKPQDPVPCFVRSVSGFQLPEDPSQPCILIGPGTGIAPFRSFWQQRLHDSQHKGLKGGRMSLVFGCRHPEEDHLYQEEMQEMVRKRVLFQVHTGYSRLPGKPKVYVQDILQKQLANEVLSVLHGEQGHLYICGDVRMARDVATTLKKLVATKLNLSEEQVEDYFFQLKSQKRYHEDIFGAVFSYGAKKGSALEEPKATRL

NOS = conditions: cited from earlier work
recombinant murine iNOS [3] = biological target: T2, recombinant murine iNOS; test: Determination of substrate activity; assay type: biochemical; conditions: up to 2 mM
Method in brief: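 Recombinant murine iNOS expressed in E. coli. NO output is read as oxyhemoglobin oxidised to metHb, by absorbance change at 401 nm over the first 60 s at 37 °C. The mix holds NADPH 100 µM, oxyHb 0.125 mg/mL and tetrahydrobiopterin 10 µM in 100 mM Hepes pH 7.4. Test compound is tested up to 2 mM. The reaction starts on adding enzyme.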

iNOS dimer = iNOS dimer (Mus musculus, UniProt P29477); test: LT-PAGE assay of iNOS dimer/monomer after inactivation; assay type: biochemical, murine; conditions: native iNOS control 65 ± 5
recombinant murine iNOS [4] = biological target: T2, recombinant murine iNOS; conditions: cited from earlier work
recombinant murine iNOS [5] = biological target: T2, recombinant murine iNOS; test: Hemoglobin assay for iNOS activity; assay type: biochemical; conditions: different concentrations of inhibitor and L-arginine
iNOS heme cofactor [6] = biological target: T1, iNOS heme cofactor; test: HPLC and LC/MS determination of heme and biliverdin after treatment of iNOS; assay type: biochemical, murine; conditions: for Biliverdin formation: HPLC with UV or MS detection; for Heme loss: qualitative
Method in brief: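 After iNOS treatment with test compound, biliverdin is analysed by LC/MS with diode-array detection at 401 nm. Column is C18 reversed-phase, with water and acetonitrile each containing 0.1% TFA, at 1.0 mL/min. Solvent B rises linearly from 40% to 60% over 10 min, then returns to 40% within 2 min and holds 3 min.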

recombinant murine iNOS [7] = biological target: T2, recombinant murine iNOS; test: HPLC / LC/MS of amino acid metabolites from inactivation mixtures; assay type: biochemical; conditions: OPA/MCE derivatization HPLC
Method in brief: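 E. coli-expressed murine iNOS is incubated with test compound (2 mM stock), NADPH (39 mM stock), H4B (8 mM stock), catalase and glycerol in Hepes 100 mM pH 7.4 for 3 h at 37 °C. Aliquots are derivatised with o-phthalaldehyde/2-mercaptoethanol (20:1 v/v). Separation is C18 reversed-phase HPLC, 50 mM sodium acetate pH 5.9 to 80% methanol gradient, 1.0 mL/min, detection at 340 nm.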

Structure (SMILES): CC(=N)NCc1cccc(CN)c1 [Compound 1400W, N-(3-(aminomethyl)benzyl)acetamidine]
Conversion of active site heme in iNOS to biliverdin (iNOS heme cofactor [1]): convert the active site heme in iNOS to biliverdin IXα

Structure (SMILES): CN=C(NC)NCCCC(N)C(=O)O (stereo not shown) [Compound 6a, N^ω, N^ωω-dimethylarginine]
NOS inhibition (NOS): endogenous NOS inhibitor

Structure (SMILES): N=CNCCC[C@H](N)C(=O)O [Compound 7]
Substrate activity (NO generation / products) (recombinant murine iNOS [3]): does not act as a substrate
Inactivation (irreversible inhibition) of iNOS (recombinant murine iNOS [2]): does not act as a substrate or as an inactivator; also recorded: did not inactivate iNOS

Structure (SMILES): CN=C(NC)NCCCC(N)C(=O)O (stereo not shown) [Compound 6b, N^ω,N’^ω-dimethylarginine]
NOS inhibition (NOS): inactive

Structure (SMILES): CC(=N)NCCC[C@H](N)C(=O)O [Compound 4, N^5-(1-iminoethyl)-L-ornithine]
Conversion of active site heme in iNOS to biliverdin (iNOS heme cofactor [1]): convert the active site heme in iNOS to biliverdin IXα
% iNOS Dimer remaining after inactivation (iNOS dimer): 51 ± 4%
Inactivation of iNOS (recombinant murine iNOS [4]): time-, concentration-, and NADPH-dependent iNOS inactivator
Inhibition type (recombinant murine iNOS [5]): competitive

Structure (SMILES): CCC(=N)NCCC[C@H](N)C(=O)O [Compound 8]
% iNOS Dimer remaining after inactivation (iNOS dimer): 46 ± 2%
Heme lost by incubation with iNOS (iNOS heme cofactor [6]): < 5%
Biliverdin formation (iNOS heme cofactor [6]): No apparent heme loss or biliverdin formation; also recorded: no biliverdin could be detected
Heme loss (iNOS heme cofactor [6]): No apparent heme loss
Substrate activity (NO generation / products) (recombinant murine iNOS [3]): no nitric oxide was formed
kinact/KI (recombinant murine iNOS [2]; iNOS inactivation): 5.17 ± 0.467 M⁻¹ s⁻¹
kinact (recombinant murine iNOS [2]; iNOS inactivation, 37 °C): 0.0743 ± 0.0073 min⁻¹
Ki (recombinant murine iNOS [2]; iNOS inactivation): 243 ± 31.4 µM
Inactivation (irreversible inhibition) of iNOS (recombinant murine iNOS [2]): inactivators; also recorded: irreversible inhibitors; also recorded: weak irreversible inhibition; also recorded: time-, concentration-, and NADPH-dependent inhibitor
Metabolites from inactivation of iNOS (recombinant murine iNOS [7]): none was detected; also recorded: no 22 was observed

Second part, led by results:

kinact (recombinant murine iNOS [2]): 0.073 min⁻¹
kinact/KI (recombinant murine iNOS [2]): 4.42 M⁻¹ s⁻¹
H/D ratio of KI (recombinant murine iNOS [2]; 8 versus 26): 0.884 ± 0.068
Inactivation (irreversible inhibition) of iNOS (recombinant murine iNOS [2]): inactivated iNOS
Structure (SMILES): [2H]C([2H])([2H])C([2H])([2H])C(=N)NCCC[C@H](N)C(=O)O [Compound 26, (S)-2-amino-5-(propanimidamido-2,2,3,3,3-d5)pentanoic acid]

% iNOS Dimer remaining after inactivation (iNOS dimer): 47 ± 5%
Heme lost by incubation with iNOS (iNOS heme cofactor [6]): < 5%
Heme loss (iNOS heme cofactor [6]): No apparent heme loss
Substrate activity (NO generation / products) (recombinant murine iNOS [3]): no nitric oxide was formed
kinact/KI (recombinant murine iNOS [2]; iNOS inactivation): 3.3 ± 0.16 M⁻¹ s⁻¹
kinact (recombinant murine iNOS [2]; iNOS inactivation, 37 °C): 0.131 ± 0.0095 min⁻¹
Ki (recombinant murine iNOS [2]; iNOS inactivation): 674 ± 80 µM
Metabolites from inactivation of iNOS (recombinant murine iNOS [7]): none was detected
Structure (SMILES): CCCC(=N)NCCC[C@H](N)C(=O)O [Compound 9]
Biliverdin formation (iNOS heme cofactor [6]): No apparent heme loss or biliverdin formation; also recorded: no biliverdin could be detected
Inactivation (irreversible inhibition) of iNOS (recombinant murine iNOS [2]): inactivators; also recorded: irreversible inhibitors; also recorded: weak irreversible inhibition

Inactivation (irreversible inhibition) of iNOS (recombinant murine iNOS [2]): No inactivation was observed
Structure (SMILES): CC(C)C(=N)NCCC[C@H](N)C(=O)O [Compound 10]
